PRMT1 FP inh – PRMT1 (human) inhibition, primary screen; Q99873; recombinant PRMT1, activity-based probe fluorescence polarization; inhibition, % at 2.79 µM; actives 1.3% (n = 370,000); AID 652257;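 active means inhibition above about 21% made by adding two undisclosed values, limit read from the data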
HTRA1 inh – inhibitors of human serine peptidase HTRA1; recombinant HTRA1, FP-rhodamine activity-based probe, fluorescence polarization; Q92743; actives 0.5% (n = 340,000); inhibition, % at 5.96 µM; in the data active means inhibition above about 36%
SIAE inh – human SIAE inhibition, primary screen; Q9HAT2; SIAE FP-Rh probe binding, fluorescence polarization; inhibition, % at 9.66 µM; actives 0.69% (n = 370,000);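 active means inhibition above a cutoff: mean of compounds within the control limits plus 3 SD of those, cut at about 17% in these data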
TCR CD3 inh – blocks the human TCR-CD3 interaction | TAMRA-labeled TCR probe fluorescence, biochemical | AID 651800 | actives 0.37% (n = 360,000) | inhibition, % at 9.4 µM; in the data active means inhibition above about 19%;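 further: recombinant mutant TCR 2C K166C tagged with TAMRA read by polarization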
ABHD4 inh – inhibitors of mouse ABHD4; actives 0.54% (n = 370,000); purified mABHD4, FP-Rh probe fluorescence polarization; Q8VD66; inhibition, % at 8.92 µM;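 active means inhibition exceeding the mean over every tested compound plus 3 SD, cut at about 30% in these data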
Target sequence (Q8VD66 whole entry, looked up): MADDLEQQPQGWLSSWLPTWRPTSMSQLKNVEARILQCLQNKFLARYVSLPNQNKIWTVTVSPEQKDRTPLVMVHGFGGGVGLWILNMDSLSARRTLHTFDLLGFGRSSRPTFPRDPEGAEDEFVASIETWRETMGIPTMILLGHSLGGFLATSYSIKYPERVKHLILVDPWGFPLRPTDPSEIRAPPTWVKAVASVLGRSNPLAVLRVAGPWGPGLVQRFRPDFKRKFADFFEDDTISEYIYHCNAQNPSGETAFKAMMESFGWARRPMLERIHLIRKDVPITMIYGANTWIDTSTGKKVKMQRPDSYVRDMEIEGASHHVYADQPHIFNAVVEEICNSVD
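Doses – 8.92 µM, single dose · Material – wild-type mouse ABHD4 protein · Replication – single well per compound (singlicate) · Measure – percent inhibition of probe binding, normalized to plate controls · Schedule – 45 min compound pre-incubation plus 60 min probe step, 25 °C · Detection – fluorescence polarization with parallel and perpendicular emission, 525/598 nm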
rCAG RNA binder – binds r(CAG) RNA repeats | inhibition, % at 3 µM | AID 651821 | actives 1.3% (n = 370,000) | r(CAG) RNA repeat, TO-PRO-1 dye displacement fluorescence;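 active means inhibition above the plate cutoff, the mean of all test compounds on that plate plus 3 SD, cut at about 35% in these data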;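 further: higher means more dye released from RNA so lower well fluorescence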
PRMT1 inh conf – PRMT1 (human) inhibition, FP confirmation; shares compounds with PRMT1 FP inh; recombinant His-PRMT1, activity-based probe fluorescence polarization; inhibition, % at 2.79 µM; actives 42% (n = 3,300);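 active means mean inhibition across replicates above the hit cutoff derived for the earlier primary screen, cut at about 22% in these data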
Large screens that a line does not name were inactive (follow-up assays come after a bar, where shown). Only some compounds are listed: those with a hit (about 3.5% of all), similar ones and a draw of the others.

COC(=O)c1sc(NC(=O)c2cc(-c3ccccc3)nc3ccccc23)c(C#N)c1C	PRMT1 FP inh 37 | PRMT1 inh conf 63
COc1cccc(NC(=O)CSC(N)=O)c1	PRMT1 FP inh 62.6 | PRMT1 inh conf 86.8
C[C@H]1C2CC(OC(=O)NCc3ccccc3)C(C2)[C@H]2CCCCN21 (stereo partly drawn)	none (no result: HTRA1 inh, TCR CD3 inh)
O=C(OCCCCSc1nnc(-c2cccc3ccccc23)o1)c1ccc(F)cc1	none (no result: HTRA1 inh, TCR CD3 inh, rCAG RNA binder)
Cc1c(Cl)cccc1NC(CC(=O)c1ccccc1)C(=O)OCC(=O)c1cccs1 (stereo not drawn)	PRMT1 FP inh 63 | PRMT1 inh conf inactive
O=C1CCCCCCC1Sc1ccccc1[N+](=O)[O-] (stereo not drawn)	PRMT1 FP inh 29.6 | PRMT1 inh conf inactive
Cc1sc(NC(=S)NC(=O)c2ccco2)c(C#N)c1C	PRMT1 FP inh 49 | PRMT1 inh conf inactive
O=C(O)CN1C(=O)c2cccc3c(Br)ccc1c23	none
Cc1cccc(NCc2cc(Cl)ccc2O)n1	none
CCOC(=O)C1CCCN(C2CC(=O)N(c3cccc(C(F)(F)F)c3)C2=O)C1 (stereo not drawn)	PRMT1 FP inh 26 | PRMT1 inh conf 25
O=c1[nH]c2ccc(Cl)cc2c(-c2ccccc2)c1SC(=S)N1CCCCC1	PRMT1 FP inh 44.5 | PRMT1 inh conf 23.6
O=S(=O)(Nc1ccccc1F)c1cccc(NC(=S)NCCN2CCOCC2)c1	PRMT1 FP inh 73.0 | PRMT1 inh conf 60.8
O=C(OC12CCCN(C1)/C(=C/c1ccncc1)C2)C1CCCCC1 (stereo not drawn)	none (no result: HTRA1 inh, TCR CD3 inh)
Cc1cc(-c2n[nH]c(=S)n2/N=C/c2ccccc2[N+](=O)[O-])n[nH]1	none
CN(Cc1ccc2c(c1)CCCN2C)C(=O)[C@H]1O[C@@H](n2ccc(=O)[nH]c2=O)[C@H](O)[C@@H]1O	PRMT1 FP inh 51.9 (no result: HTRA1 inh) | PRMT1 inh conf inactive
COc1ccc(-n2c(SCC(=O)Nc3ccccc3-c3ccccc3)nnc2-c2ccccc2)cc1	none (no result: HTRA1 inh, TCR CD3 inh)
COC(=O)[C@H](C(C)C)N1Cc2nnn(Cc3ccccc3)c2-c2cc(F)ccc2S1(=O)=O	none (no result: HTRA1 inh, TCR CD3 inh)
O=C(O)CN1C(=O)/C(=C\c2cc(Br)ccc2OCc2ccc(Cl)cc2Cl)SC1=S	none (no result: PRMT1 FP inh, SIAE inh, TCR CD3 inh, ABHD4 inh, rCAG RNA binder)
COC(=O)[C@@]1(Cc2ccccc2)[C@H]2C(=O)N(C)C(=O)[C@H]2[C@H]2CN=C(SCC(=O)c3ccccc3)N21	PRMT1 FP inh 45.1 | PRMT1 inh conf 33.4
CC(C)C(=O)N1CC[C@H]2[C@H](CCCN2Cc2ccc(F)cc2)C1	none (no result: HTRA1 inh, TCR CD3 inh)
CC(=O)Nc1ccc(NC(=O)C(C)OC(=O)/C(C#N)=C/c2ccc(N(C)C)cc2)cc1 (stereo not drawn)	PRMT1 FP inh 30 | PRMT1 inh conf 39
COc1ccc2c(c1)CC/C(=C\c1ccc(C)o1)C2=O	PRMT1 FP inh 39 | PRMT1 inh conf inactive
CCCC1CCC2(CCCN2CCOC(=O)Nc2cccc(Cl)c2)CC1 (stereo not drawn)	none (no result: HTRA1 inh, TCR CD3 inh, rCAG RNA binder)
CCCCNC(=O)OCCCN1CCC2(CCC(c3ccccc3)CC2)C1 (stereo not drawn)	none (no result: HTRA1 inh, TCR CD3 inh)
COC(=O)C1CCCN(C(=O)C2CCN(S(=O)(=O)c3cccc4cccnc34)CC2)C1 (stereo not drawn)	none (no result: HTRA1 inh, TCR CD3 inh)
COc1ccc(N2C(=O)CC(N3CCC(c4nc5ccccc5[nH]4)CC3)C2=O)cc1 (stereo not drawn)	PRMT1 FP inh 54 | PRMT1 inh conf inactive
Cc1cc(-c2n[nH]c(=S)n2N=Cc2cccc(OCc3ccccc3)c2)n[nH]1	none (no result: HTRA1 inh, TCR CD3 inh)
O=C(CCNc1ccc(F)cc1)c1cccc([N+](=O)[O-])c1	PRMT1 FP inh 31.6 | PRMT1 inh conf 39.4
CC(C)(C)C(=O)OC12CCCN(C1)/C(=C/c1ccncc1)C2 (stereo not drawn)	none (no result: HTRA1 inh, TCR CD3 inh)
C=CCN1C(=O)[C@H](CC(=O)NCC23CC4CC(CC(C4)C2)C3)[C@@]2(C(=O)OC)CCCCC=C12	none (no result: HTRA1 inh, TCR CD3 inh)
Cc1ccccc1C(=O)NNC(=S)Nc1cccc(C(F)(F)F)c1	none
C/C(=N\NC(=O)Cc1cccs1)c1ccco1	none (no result: HTRA1 inh, TCR CD3 inh)
CC(=O)CSc1nc2c(c(=O)[nH]c(=O)n2C)n1Cc1cccc(Br)c1	PRMT1 FP inh 36.3 | PRMT1 inh conf inactive

Screens as filed in PubChem.
